Key:
HT-29 = assay: Growth inhibition of human HT29 cells after 72 hrs by SRB assay; assay type: functional; details: HT-29, 72 h
Procedure, shortened: (§1)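 Cells seeded in 96-well plates, in exponential growth at time of sample addition; various concentrations added in triplicate, 37 °C, 5% CO2, 72 h. Fixed with formalin 30 min at room temperature, tap-water washed, stained with 0.4% SRB 30 min, washed with 1% acetic acid, dye solubilized in 10 mM unbuffered Tris base; OD at 520 nm. GI50 from dose–response curve, three independent experiments.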

DU-145 = assay: Growth inhibition of human DU145 cells after 72 hrs by SRB assay; assay type: functional; details: DU-145, 72 h; procedure, shortened: as §1
SK-MEL-2 = assay: Growth inhibition of human SK-MEL-2 cells after 72 hrs by SRB assay; assay type: functional; details: SK-MEL-2, 72 h; procedure, shortened: as §1
A549 = assay: Growth inhibition of human A549 cells after 72 hrs by SRB assay; assay type: functional; details: A549, 72 h; procedure, shortened: as §1
[1] = biological target: Voltage-dependent T-type calcium channel subunit alpha-1G (Homo sapiens, UniProt O43497); assay: Inhibition of T-type calcium channel Cav3.1 alpha1G expressed in HEK293 cells by whole cell patch-clamp method; assay type: cell-based
Voltage-dependent T-type calcium channel subunit alpha-1G, sequence (O43497 whole entry): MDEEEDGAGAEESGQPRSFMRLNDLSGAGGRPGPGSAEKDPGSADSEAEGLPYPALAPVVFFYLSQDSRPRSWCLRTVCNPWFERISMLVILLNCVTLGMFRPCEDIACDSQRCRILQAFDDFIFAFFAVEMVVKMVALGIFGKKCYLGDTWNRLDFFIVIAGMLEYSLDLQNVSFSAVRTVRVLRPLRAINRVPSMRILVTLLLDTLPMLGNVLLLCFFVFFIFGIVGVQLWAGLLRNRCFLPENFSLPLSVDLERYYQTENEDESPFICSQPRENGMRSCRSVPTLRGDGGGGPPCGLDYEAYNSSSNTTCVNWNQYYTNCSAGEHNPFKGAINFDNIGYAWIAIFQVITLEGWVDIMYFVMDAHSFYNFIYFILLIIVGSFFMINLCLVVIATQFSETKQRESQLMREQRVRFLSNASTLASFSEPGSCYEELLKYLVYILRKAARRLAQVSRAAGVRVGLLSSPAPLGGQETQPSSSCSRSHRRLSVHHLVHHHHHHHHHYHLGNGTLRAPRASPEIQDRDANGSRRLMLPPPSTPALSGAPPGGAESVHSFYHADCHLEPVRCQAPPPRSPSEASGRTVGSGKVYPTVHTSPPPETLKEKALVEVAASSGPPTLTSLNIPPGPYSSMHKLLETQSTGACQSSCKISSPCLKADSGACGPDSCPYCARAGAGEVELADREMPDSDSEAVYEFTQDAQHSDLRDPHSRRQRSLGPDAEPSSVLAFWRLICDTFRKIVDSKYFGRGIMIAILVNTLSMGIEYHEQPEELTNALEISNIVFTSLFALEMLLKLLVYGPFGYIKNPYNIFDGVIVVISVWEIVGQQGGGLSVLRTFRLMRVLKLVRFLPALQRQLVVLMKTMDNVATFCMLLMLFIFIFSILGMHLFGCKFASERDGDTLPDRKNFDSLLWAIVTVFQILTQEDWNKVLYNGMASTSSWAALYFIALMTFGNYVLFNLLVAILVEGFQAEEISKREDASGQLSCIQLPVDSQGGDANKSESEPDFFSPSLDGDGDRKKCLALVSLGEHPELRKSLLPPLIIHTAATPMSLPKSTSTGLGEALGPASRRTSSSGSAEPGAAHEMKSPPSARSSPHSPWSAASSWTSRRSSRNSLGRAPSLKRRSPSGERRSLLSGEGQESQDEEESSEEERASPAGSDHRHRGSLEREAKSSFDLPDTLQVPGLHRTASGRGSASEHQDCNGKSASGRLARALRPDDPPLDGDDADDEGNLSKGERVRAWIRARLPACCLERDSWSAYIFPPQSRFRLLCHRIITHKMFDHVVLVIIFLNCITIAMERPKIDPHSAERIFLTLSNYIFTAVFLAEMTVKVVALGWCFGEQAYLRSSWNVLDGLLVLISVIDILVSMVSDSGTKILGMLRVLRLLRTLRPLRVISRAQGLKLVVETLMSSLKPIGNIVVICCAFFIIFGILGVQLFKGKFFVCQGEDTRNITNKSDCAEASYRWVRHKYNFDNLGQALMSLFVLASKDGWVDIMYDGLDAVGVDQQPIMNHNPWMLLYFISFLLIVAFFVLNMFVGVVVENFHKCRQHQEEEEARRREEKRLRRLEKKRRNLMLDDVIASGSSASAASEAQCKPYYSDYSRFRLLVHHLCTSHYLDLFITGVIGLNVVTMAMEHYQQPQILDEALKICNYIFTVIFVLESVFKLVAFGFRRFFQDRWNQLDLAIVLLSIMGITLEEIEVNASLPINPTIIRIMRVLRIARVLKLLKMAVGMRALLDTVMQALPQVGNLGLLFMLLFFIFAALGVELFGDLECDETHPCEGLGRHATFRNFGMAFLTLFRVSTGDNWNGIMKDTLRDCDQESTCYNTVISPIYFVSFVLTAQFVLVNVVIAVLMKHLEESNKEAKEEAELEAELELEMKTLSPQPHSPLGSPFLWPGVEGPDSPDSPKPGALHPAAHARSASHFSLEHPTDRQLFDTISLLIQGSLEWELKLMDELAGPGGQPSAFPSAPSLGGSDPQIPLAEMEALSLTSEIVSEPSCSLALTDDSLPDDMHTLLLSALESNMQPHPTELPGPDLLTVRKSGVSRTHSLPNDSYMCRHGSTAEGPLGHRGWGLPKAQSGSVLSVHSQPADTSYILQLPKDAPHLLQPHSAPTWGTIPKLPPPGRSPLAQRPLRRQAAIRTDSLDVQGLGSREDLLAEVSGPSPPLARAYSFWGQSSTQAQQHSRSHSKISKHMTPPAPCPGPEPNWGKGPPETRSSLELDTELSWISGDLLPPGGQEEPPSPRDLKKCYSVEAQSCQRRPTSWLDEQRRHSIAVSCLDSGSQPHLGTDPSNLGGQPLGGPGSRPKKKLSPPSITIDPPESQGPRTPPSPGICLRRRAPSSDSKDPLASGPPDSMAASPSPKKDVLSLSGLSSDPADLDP
Procedure, shortened: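 HEK293 stably coexpressing Cav3.1 (alpha1G) and Kir2.1; whole-cell recording, 3–4 MΩ electrodes. Internal (mM): 130 KCl, 11 EGTA, 5 Mg-ATP, 10 HEPES, pH 7.4. External (mM): 140 NaCl, 2 CaCl2, 10 HEPES, 10 glucose, pH 7.4. Currents evoked every 15 s by 50 ms step from −100 to −30 mV. IC50 for peak-current inhibition fitted from dose–response curves, three independent experiments.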

SK-OV-3 = assay: Growth inhibition of human SKOV3 cells after 72 hrs by SRB assay; assay type: functional; details: SK-OV-3, 72 h; procedure, shortened: as §1
Mus musculus = assay: Acute toxicity in ICR CD1 mouse assessed as mortality at 1000 mg/kg, po after 5 days; assay type: organism-based; parameters: dose 1000 mg/kg, route oral; details: in vivo, 120 h
Procedure, shortened: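 Single oral dose given as a corn oil mixture to two CD-1 (ICR) mice, with mortality monitored over 5 days.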

GI50 (HT-29)	GI50 (DU-145)	GI50 (SK-MEL-2)	GI50 (A549)	IC50 [1]	GI50 (SK-OV-3)	SMILES	Activity (Mus musculus)
28300 nM	> 100000 nM	44000 nM	> 100000 nM	380 nM	> 100000 nM	CN(C)C1=Nc2ccccc2C(CC(=O)NCc2ccc(N)cc2)N1c1ccccc1 (stereo unspecified)	–
1710 nM	1710 nM	1730 nM	1930 nM	–	1950 nM	O=C(CC1c2ccccc2N=C(N2CCCCC2)N1c1ccccc1)NCc1ccc(NS(=O)(=O)c2ccc(F)cc2)cc1 (stereo unspecified)	–
210 nM	60 nM	110 nM	160 nM	–	120 nM	COc1cccc2c1C(=O)c1c(O)c3c(c(O)c1C2=O)C[C@@](O)(C(=O)CO)C[C@@H]3O[C@H]1C[C@H](N)[C@H](O)[C@H](C)O1 (stereo in doubt) [DOXORUBICIN]	–
2080 nM	3830 nM	4310 nM	3830 nM	–	4610 nM	COC(=O)CC1c2ccccc2N=C(NCCCCCNC(=O)OC(C)(C)C)N1c1ccc(-c2ccccc2)cc1 (stereo unspecified)	–
520 nM	1780 nM	1910 nM	1770 nM	–	1950 nM	COC(=O)CC1c2ccccc2N=C(N(C)CCCCCN(C)C)N1c1ccc(-c2ccccc2)cc1 (stereo unspecified)	–
3150 nM	6520 nM	8530 nM	14300 nM	630 nM	15600 nM	Cc1ccc(S(=O)(=O)Nc2ccc(CNC(=O)CC3c4ccccc4N=C(N(C)C)N3c3ccccc3)cc2)cc1 (stereo unspecified)	–
1080 nM	4090 nM	1800 nM	2900 nM	–	3990 nM	COC(=O)CC1c2ccccc2N=C(Nc2ccc(-c3ccccc3)cc2)N1CCCCCN (stereo unspecified)	–
22300 nM	> 100000 nM	31600 nM	> 100000 nM	350 nM	> 100000 nM	CN(C)C1=Nc2ccccc2C(CC(=O)NCc2ccc([N+](=O)[O-])cc2)N1c1ccccc1 (stereo unspecified)	–
1700 nM	1790 nM	1590 nM	1870 nM	–	2010 nM	CC(C)(C)OC(=O)NCCCCCN1C(Nc2ccc(-c3ccccc3)cc2)=Nc2ccccc2C1CC(=O)NCc1ccccc1 (stereo unspecified)	–
13900 nM	17200 nM	17000 nM	24500 nM	1040 nM	26100 nM	CCN1C(N2CCCCC2)=Nc2ccccc2C1CC(=O)NCc1ccc(NS(=O)(=O)c2ccc(F)cc2)cc1 (stereo unspecified)	–
1670 nM	1640 nM	1480 nM	1830 nM	–	1610 nM	CC(C)(C)OC(=O)NCCCCCNC1=Nc2ccccc2C(CC(=O)NCc2ccccc2)N1c1ccc(-c2ccccc2)cc1 (stereo unspecified)	–
610 nM	2490 nM	690 nM	870 nM	–	2760 nM	CN(CCCCCN1CCCC1)C1=Nc2ccccc2C(CC(=O)NCc2ccccc2)N1c1ccc(-c2ccccc2)cc1 (stereo unspecified)	–
3180 nM	4260 nM	2020 nM	7740 nM	570 nM	7180 nM	CC(C)(C)OC(=O)NCCCCCNC1=Nc2ccccc2C(CC(=O)NCc2ccccc2)N1c1ccccc1 (stereo unspecified)	–

SMILES	GI50 (HT-29)	GI50 (DU-145)	GI50 (SK-MEL-2)	GI50 (A549)	IC50 [1]	GI50 (SK-OV-3)	Activity (Mus musculus)
CN(C)CCCCCN(C)C1=Nc2ccccc2C(CC(=O)NCc2ccccc2)N1c1ccc(-c2ccccc2)cc1 (stereo unspecified)	40 nM	190 nM	480 nM	170 nM	–	660 nM	Non-toxic

From ChEMBL document CHEMBL1155097, “T-type Ca2+ channel blockers suppress the growth of human cancer cells” (Bioorg Med Chem Lett, 2008)
